Test results published in ChEMBL document CHEMBL1122860, “Stereoselectivity of muscarinic receptors in vivo and in vitro for oxotremorine analogues. N-[4-(tertiary amino)-2-butynyl]-5-methyl-2-pyrrolidones” (J Med Chem, 1985).
Active and inactive are the calls of the source. No cut-off for these calls is given here.

Legend:
[1] = Acute toxicity in mice; format: organism-based; settings: mouse, in vivo
Procedure, shortened: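 Mice given compound intravenously; LD50 determined by the up and down method for small samples. Mortality counted at 15 min.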

Mus musculus [2] = species on record: Mus musculus; test: Tested for mydriatic activity in mice, expressed as the dose required to cause half-maximal pupillary dilation.; format: functional
Mus musculus [3] = species on record: Mus musculus; test: Tested for tremorolytic activity in mice, expressed as dose required to double the dose of oxotremorine inducing a predetermined (grade 2) tremor intensity.; format: functional
Procedure, shortened: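 Antagonist given i.p. to groups of six or more mice at four linearly spaced doses including zero, 15 min before i.v. oxotremorine (log dose series, 0.1 log spacing). Median oxotremorine dose evoking grade 2 tremor estimated by Dixon up-and-down method, tremor scored visually over first 5 min. The antagonist dose doubling that median dose was found by linear regression.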

[4] = Tested for its effect on contraction of frog rectus abdominis muscle, expressed as equipotent molar ratio relative to carbamylcholine.; format: functional
Procedure, shortened: (§1)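 Rana pipiens rectus abdominis held at 20 °C in aerated Clark-Ringer solution, pH 7.4. Each drug concentration applied for 5 min. Equipotent molar ratio relative to carbachol determined in three-point assays.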

[5] = target: T1, Muscarinic acetylcholine receptor (Homo sapiens) (UniProt P20309+P08173+P11229+P08172+P08912); test: Tested for agonist activity at muscarinic receptor in guinea pig ileum, expressed as equipotent molar ratio relative to carbamylcholine.; format: functional, tissue-based; settings: Cavia porcellus
[6] = target: T1, Muscarinic acetylcholine receptor (Homo sapiens); test: Tested for agonist activity at Muscarinic acetylcholine receptor in guinea pig ileum; format: functional, tissue-based; settings: Cavia porcellus, target entry is the homologue from another species
[7] = target: T1, Muscarinic acetylcholine receptor (Homo sapiens); settings: Cavia porcellus; Ileum
Cavia porcellus [8] = species on record: Cavia porcellus; test: Relative efficacy calculated from KA and ED50 values; format: functional
Procedure, shortened: (§2)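 Isolated guinea pig ileum. Control agonist dose-response curves were run, then tissue treated with propylbenzilylcholine mustard 2×10⁻⁸ M for 15–20 min, cutting maximal response by 20–80%. Double-reciprocal plots of equieffective agonist concentrations before and after treatment gave K_A (Furchgott method). Relative efficacy was derived from K_A and ED50; occupancy for 50% response was taken as 100ED50/(K_A + ED50).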

Cavia porcellus [9] = species on record: Cavia porcellus; test: Percent occupancy for 50% response calculated from (100 x ED50)/(KA+ED50).; format: functional; procedure, shortened: as §2
frog = test: Tested for its effect on contraction of frog rectus abdominis muscle, expressed as equipotent molar ratio relative to carbamylcholine; Inactive; format: functional, tissue-based; procedure, shortened: as §1
[10] = target: T1, Muscarinic acetylcholine receptor (Homo sapiens); settings: Cavia porcellus; Ileum; remark: listed apart in the source

C[C@@H]1CCC(=O)N1CC#CCN1CCCC1
LD50 [1]: 45 µmol/kg | ED50 (Mus musculus [2]): 4.8 µmol/kg | ED50 (Mus musculus [3]): 0.19 µmol/kg | EPMR [4]: 141

CC1CCC(=O)N1CC#CCN(C)C (racemic)
EPMR [5]: 8.8 | ED50 (Mus musculus [3]): 5.5 µmol/kg | ED50 [6]: 0.55 µM l-1

C[C@H]1CCC(=O)N1CC#CCN1CCCC1
LD50 [1]: 40 µmol/kg | ED50 (Mus musculus [2]): 66 µmol/kg | ED50 (Mus musculus [3]): 4.2 µmol/kg | EPMR [4]: 132

C[C@H]1CCC(=O)N1CC#CC[N+](C)(C)C.[I-]
LD50 [1]: 3.5 µmol/kg | EPMR [5]: 20 | EPMR [4]: 8.8 | ED50 [6]: 1.3

CN(C)CC#CCN1CCCC1=O
KA [7]: 22.9 µM l-1 | Relative efficacy (Cavia porcellus [8]): 6.51 | Occupancy (Cavia porcellus [9]): 0.55%

C[C@H]1CCC(=O)N1CC#CCN(C)C
LD50 [1]: 183 µmol/kg | EPMR (frog): inactive | EPMR [5]: 73.9 | ED50 (Mus musculus [3]): 50 µmol/kg | ED50 [6]: 4.6 µM l-1

O=C1CCCN1CC#CCN1CCCC1 [OXOTREMORINE]
ED50 [10]: 0.026 µM l-1 | KA [7]: 0.68 | LD50 [1]: 6.7 µmol/kg | Relative efficacy (Cavia porcellus [8]): 1 | EPMR [5]: 0.42 | Occupancy (Cavia porcellus [9]): 3.5% | EPMR [4]: 49

C[C@@H]1CCC(=O)N1CC#CC[N+](C)(C)C.[I-]
LD50 [1]: 8.9 µmol/kg | EPMR [5]: 1.2 | EPMR [4]: 10 | ED50 [6]: 0.076

C[C@@H]1CCC(=O)N1CC#CCN(C)C
LD50 [1]: 426 µmol/kg | EPMR (frog): inactive | Relative efficacy (Cavia porcellus [8]): 0.29 | EPMR [5]: 4.6 | Occupancy (Cavia porcellus [9]): 11% | ED50 (Mus musculus [3]): 2.4 µmol/kg | ED50 [6]: 0.29 µM l-1 | KA [6]: 2.34

CN1[C@@H]2CC[C@H]1C[C@@H](OC(=O)C(CO)c1ccccc1)C2 (stereo partly drawn) [ATROPINE]
ED50 (Mus musculus [3]): 0.86 µmol/kg

C[C@H](C#CCN1CCCC1)N1CCCC1=O
ED50 (Mus musculus [3]): 0.26 µmol/kg

CC1CCC(=O)N1CC#CCN1CCCC1 (racemic)
ED50 (Mus musculus [2]): 9 µmol/kg | ED50 (Mus musculus [3]): 0.4 µmol/kg | EPMR [4]: 116

C[C@@H](C#CCN1CCCC1)N1CCCC1=O
ED50 (Mus musculus [3]): 20 µmol/kg
